According to publication PMC6373376 (Clinical Pharmacokinetics, 2018):
Read-outs that look alike come from different tables or passages of the source.

What was measured:
[1] = cited from earlier work
[2] = assay type: in vivo, human; details: for T½ / Tlag / AUC(0-t) / AUC(0-inf) / Cmax / Tmax / half-life / Vd/F: Study B part 1, siponimod 0.25 mg single dose; for AUC / AUC(0-t) / AUC(0-inf) / Cmax / Tmax / half-life / Vd/F: human, plasma, oral, 0.25 mg; for AUC: AUC24, Study B part 1, siponimod 0.25 mg single dose; for AUC(0-t): AUClast; for half-life: T½; for Vd/F: VZ/F
[3] = system: CYP2C9; details: cited from earlier work
[4] = cited from earlier work; remark: listed apart in the source
[5] = same dosing regimen, ref unpublished data; cited from earlier work
[6] = assay type: in vivo, human; details: for Tlag / Tmax: median (range)
[7] = cited from earlier work; remark: listed apart in the source
[8] = system: CYP3A4; details: cited from earlier work
[9] = Study A: safety/tolerability; assay type: in vivo, human
Procedure, shortened: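 Healthy adults; open-label, two-period, single-sequence design. Period 1: single oral 4 mg test compound on day 1. Period 2: azole CYP2C9 inhibitor 200 mg twice on day 1, then 200 mg once daily days 2–19, with 4 mg test compound on day 3. Washout 14–21 days. Safety covered all AEs and SAEs, physical exams, vital signs, ECG and lab tests, in everyone given at least one dose.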

[10] = Study B: safety/tolerability; assay type: in vivo, human
Procedure, shortened: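 Healthy subjects genotyped for CYP2C9. Part 1: single oral 0.25 mg test compound to *1/*1 (n = 12), *2/*3 (n = 6) and *3/*3 (n = 6), then 42-day washout. Part 2: poor metabolisers only, 0.25 mg on days 1–2 and 0.5 mg on day 3. Safety covered all AEs and SAEs, cardiac monitoring, haematology, blood chemistry and urinalysis, in all dosed subjects.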

[11] = assay type: in vivo, human
[12] = single-ascending dose 0.1–75 mg
[13] = CYP2C9*1/*1, geometric mean (CV%)
[14] = CYP2C9*2/*3, geometric mean (CV%)
[15] = CYP2C9*3/*3, geometric mean (CV%)

In the case of `CCc1cc(/C(C)=N/OCc2ccc(C3CCCCC3)c(C(F)(F)F)c2)ccc1CN1CC(C(=O)O)C1` [Siponimod], the “Single-dose maximum tolerated dose (MTD)” value ([1]; healthy subjects, single-ascending dose range study, ref unpublished data) is given as 25 mg, the “Earliest time measurable in plasma postdose” value ([1]; single-ascending dose 0.1–75 mg, 98 healthy subjects) is given as 0.25 h and the “Time at which Cmax was reached postdose” value [1, 12] is given as 3 to 8 h. The “Time at which Cmax was reached, minimum–maximum” value [1, 12] was 0.25 to 24 h, the “T½, mean range” value ([1]; single-ascending dose study, ref unpublished data) was 27 to 57 h and the T½ [2, 13] was 28.1 (18.5) h. For the same compound, the Tlag ([2]; CYP2C9*1/*1, median (range)) was 0.25 (0.00–0.50) h, the T½ [2, 14] was 50.9 (31.7) h and the Tlag ([2]; CYP2C9*2/*3, median (range)) was 0.25 (0.00–0.50) h. For the same compound, the Tlag ([2]; CYP2C9*3/*3, median (range)) was 0.50 (0.00–0.50) h, the AUC [2, 13] was 31.6 ng·h/mL and the AUC [2, 14] was 44.7 ng·h/mL. It also gave an AUC [2, 15] of 42.7 ng·h/mL, an AUC(0-t) [2, 13] of 68.6 ng·h/mL and an AUC(0-t) [2, 14] of 140 ng·h/mL. It also gave an AUC(0-t) [2, 15] of 266 ng·h/mL, an AUC(0-inf) [2, 13] of 70.5 ng·h/mL and an AUC(0-inf) [2, 14] of 144 ng·h/mL. The AUC(0-inf) [2, 15] was 271 ng·h/mL, the Cmax [2, 14] was 2.45 ng/mL and the Cmax [2, 15] was 2.35 ng/mL. For the same compound, the Tmax ([2]; CYP2C9*1/*1, median (range)) was 4 h, the Tmax ([2]; CYP2C9*2/*3, median (range)) was 5 h and the Tmax ([2]; CYP2C9*3/*3, median (range)) was 4 h. It also gave a half-life [2, 14] of 51 h, a half-life [2, 15] of 126 h and a Vd/F [2, 13] of 144 L. For the same compound, the Vd/F [2, 14] was 127 L, the Vd/F [2, 15] was 167 L and the “Contribution of CYP2C9 to metabolism (formation of M5)” value [3] was 79.2%. The “Contribution of the CYP2C9 pathway to total metabolic clearance (fm)” value ([3]; determined in vitro) was 79%, the “Tolerability of multiple doses” value ([4]; doses up to 20 mg daily for 28 days) was “well tolerated” and the “Time to steady-state of plasma siponimod” value ([4]; multiple-ascending dose 0.3–20 mg, 28 days, 48 healthy subjects) was “approximately 6 days”. For the same compound, the “Effective elimination half-life (T½)” value ([4]; multiple-ascending dose 0.3–20 mg, range) was 22 to 38 h, the “Tmax observed in historical data” value [5] was 1.35 h and the “Increase in Cmax in the presence of fluconazole” value ([6]; Study A) was 10%. The Tlag ([6]; Study A, siponimod 4 mg + steady-state fluconazole) was 0 (0–0) h, the CL/F ([6]; Study A, siponimod 4 mg alone, geometric mean (CV%)) was 3.6 L/h and the Tlag ([6]; Study A, siponimod 4 mg alone) was 0.25 (0–0.5) h. The Tmax ([6]; Study A, siponimod 4 mg alone) was 4.0 (2.0–8.1) h, the AUC(0-inf) ([6]; human, plasma, oral, 4 mg) was 1120 ng·h/mL and the Cmax ([6]; human, plasma, oral, 4 mg) was 31.2 ng/mL. For the same compound, the Vd/F ([6]; human, plasma, oral, 4 mg) was 210 L, the Tmax ([6]; human, plasma, oral, 4 mg, Tmax, Study A, siponimod 4 mg alone) was roughly 4 h and the AUC(0-t) ([6]; human, plasma, po, 4 mg) was 1110 ng·h/mL. The “Predicted increase in siponimod AUC in the presence of fluconazole” value ([7]; SimCYP simulation) was “two to three”, the “First-pass effect estimated by SimCYP” value ([7]; ref unpublished data) was ~5 % of the administered dose and the “Contribution of CYP3A4 to metabolism (formation of M5)” value [8] was 18.5%. The “Deaths or SAEs” value ([9]; Study A) was “No deaths or SAEs were reported”, the “Subjects who experienced AEs” value ([9]; Study A period 1, siponimod 4 mg alone) was 79% and the “Subjects who experienced AEs” value ([9]; Study A period 2, siponimod + fluconazole) was 73%. The “Deaths or SAEs” value ([10]; Study B) was “No deaths or SAEs were reported”, the “Subjects reporting at least one AE” value ([10]; Study B part 2, 12 subjects) was 25% and the “Headache (most prevalent AE) incidence” value ([10]; Study B, in both parts) was 8.3%. The “AUC24 on day 3 higher versus the dose titration study data” value ([11]; Study B part 2, CYP2C9*2/*3, comparison with ref 15) was 1.4 fold, the “AUC24 on day 3 higher versus the dose titration study data” value ([11]; Study B part 2, CYP2C9*3/*3, comparison with ref 15) was 1.7 fold and the Tmax ([11]; human, plasma, po, 0.5 mg) was 6 h. For the same compound, the AUC ([11]; human, plasma, po, 0.5 mg, AUC24, Study B part 2, day 3, CYP2C9*2/*3, mean) was 125 ng·h/mL and the AUC ([11]; human, plasma, po, 0.5 mg, AUC24, Study B part 2, day 3, CYP2C9*3/*3, mean) was 148 ng·h/mL.
